IDE inh – cellular human IDE inhibition. HEK cells, FAbetaB cleavage, fluorescence polarization. inhibition, % at 5.59 µM. 0.41% of 320,000 active. AID 434962;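 active = percent inhibition above the average of all tested compounds plus 3 SD, set per screening campaign, cut at about 16% in these data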;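 note: IDE supplied by intact live HEK cells; FP after avidin binding of uncleaved biotin substrate so inhibition keeps polarization high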
Target sequence (P14735 whole entry, looked up): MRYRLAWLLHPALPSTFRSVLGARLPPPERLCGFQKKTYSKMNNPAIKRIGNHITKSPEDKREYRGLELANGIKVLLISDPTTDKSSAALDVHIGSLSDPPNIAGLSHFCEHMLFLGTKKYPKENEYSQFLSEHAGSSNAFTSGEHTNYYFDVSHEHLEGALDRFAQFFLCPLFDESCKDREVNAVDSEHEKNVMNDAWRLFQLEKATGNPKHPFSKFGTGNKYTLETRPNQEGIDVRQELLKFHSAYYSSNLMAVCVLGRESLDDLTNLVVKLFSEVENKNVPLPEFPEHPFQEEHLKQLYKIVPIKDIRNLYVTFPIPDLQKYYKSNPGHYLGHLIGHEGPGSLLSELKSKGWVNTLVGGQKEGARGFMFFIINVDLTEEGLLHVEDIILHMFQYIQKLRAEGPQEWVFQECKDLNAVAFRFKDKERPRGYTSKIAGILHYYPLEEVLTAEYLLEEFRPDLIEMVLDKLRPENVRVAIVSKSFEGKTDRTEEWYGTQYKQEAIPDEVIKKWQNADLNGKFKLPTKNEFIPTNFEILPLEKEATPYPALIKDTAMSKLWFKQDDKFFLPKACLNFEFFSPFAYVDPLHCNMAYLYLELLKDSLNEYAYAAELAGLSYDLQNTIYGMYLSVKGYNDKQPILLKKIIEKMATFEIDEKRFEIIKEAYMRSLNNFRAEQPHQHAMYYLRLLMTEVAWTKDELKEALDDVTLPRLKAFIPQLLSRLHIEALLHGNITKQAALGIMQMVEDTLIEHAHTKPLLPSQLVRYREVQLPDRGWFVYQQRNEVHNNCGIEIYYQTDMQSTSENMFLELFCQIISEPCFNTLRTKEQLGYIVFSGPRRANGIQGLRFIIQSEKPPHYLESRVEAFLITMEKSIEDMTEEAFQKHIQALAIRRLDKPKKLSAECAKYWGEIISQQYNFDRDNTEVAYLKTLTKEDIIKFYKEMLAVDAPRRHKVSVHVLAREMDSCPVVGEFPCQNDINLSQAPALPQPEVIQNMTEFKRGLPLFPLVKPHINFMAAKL
procasp7 counter – activates human procaspase-7, counter-screen for procaspase-3 activators. AID 463210. activation, % at 8.5 µM. P55210. recombinant procaspase-7, Ac-DEVD-pNA absorbance 405 nm; D23A/D198A/D206A triple mutant, cannot self-cleave; scale: DMSO 0, 5 µM enzyme 100. 0.093% of 330,000 active;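 active = percent activation above the screen-wide mean plus 3 SD, cut at about 25% in these data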
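buffer or medium = Zinc-free HEPES/NaCl buffer, pH 7.4 | material = Procaspase-7 triple mutant (PC-7 D3A) | input = 2 µM procaspase-7 mutant as dispensed | signal = Epi-absorbance of released pNA at 405 nm, two timepoints | timing = 1 h preincubation, 2 h reaction | replicates = singlicate compound testing | evaluation = % activation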
IDE act – activators of human insulin-degrading enzyme in cells; P14735; activation, % at 5.96 µM; 0.073% of 340,000 active; HEK cells, FAbeta-B cleavage, fluorescence polarization; 0% vehicle, 100% cell-free pure enzyme wells;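 active = activation above the mean of all tested compounds plus 3 SD, set per screening campaign, cut at about 17% in these data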
procasp3 activ – activators of human procaspase-3. P42574. recombinant procaspase-3 D3A, Ac-DEVD-pNA absorbance 405 nm. activation, % at 8.5 µM. 0.11% of 330,000 active. AID 463141;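 active = activation above the mean of all tested compounds plus 3 SD, cut at about 21% in these data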
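Assay system – Procaspase-3 D3A mutant, all three cleavage aspartates alanine · Controls – DMSO-only low control, 5 µM PC-3 D3A high control · Schedule – 1 h compound preincubation, 2 h substrate hydrolysis at 25 °C · Signal – 405 nm absorbance of p-nitroaniline, reads at 0 and 120 min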
TPT1 inhibitor – C. albicans TPT1 enzyme inhibition; recombinant caTPT1, FP RNA substrate dephosphorylation; inhibition, % at 5 µM; 0.81% of 300,000 active; AID 1962;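 active = inhibition above the mean of all tested compounds plus 3 SD, set per screening campaign, cut at about 24% in these data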
TPT1 inh confirm – TPT1 (C. albicans) inhibition, confirmation; shares compounds with TPT1 inhibitor; recombinant caTPT1, fluorescence polarization, RNase T1 coupled; inhibition, % at 5 µM; 74% of 2,400 active;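 active = inhibition above the primary screen limit, the mean inhibition of all tested compounds plus 3 SD, cut at about 25% in these data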
RNase T1 inh – blocks Aspergillus oryzae RNase T1, a TPT1 counter-screen | shares compounds with TPT1 inhibitor | RNase T1 cleavage, fluorescence polarization, 1536-well | inhibition, % at 5 µM | 83% of 2,400 active;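 active = inhibition above the solvent-only control well mean plus 3 SD, limit set per screening run, cut at about 23% in these data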;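 note: inhibitors block cleavage so intact labeled substrate keeps polarization high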
Large screens that a line does not name were inactive (follow-up assays come after a bar, where shown). Shown are actives, neighbours in structure and some others; about 1.2% of the full set was active somewhere.

COc1ccc(C(=O)c2sc3nc(-c4ccc(OC)cc4)ccc3c2N)cc1	TPT1 inhibitor 54 | TPT1 inh confirm 83 | RNase T1 inh 91
Cc1c(CCC(=O)O)c(=O)n2c([nH]c3ccccc32)c1C#N	none
COC(=O)c1cc(NC(=O)c2ccccc2)c(=O)oc1C/C=N\OCc1ccc(Cl)cc1Cl	TPT1 inhibitor 30.9 | TPT1 inh confirm 27.9 | RNase T1 inh 35.7
O=C1CC(=O)N(CCc2ccc(F)cc2)C(=O)N1	TPT1 inhibitor 39 | TPT1 inh confirm 31 | RNase T1 inh 40
N#CCCN(Cc1cccnc1)C(=S)NC1CC2C=CC1C2 (stereo not drawn)	none
Cc1nnc(N2C(=O)C(=O)/C(=C(/O)c3ccc4c(c3)OCCO4)C2c2ccc([N+](=O)[O-])cc2)s1 (stereo not drawn)	none
COc1ccc(Cc2ccccc2C(=O)O)cc1	none (no result: IDE inh, procasp7 counter, procasp3 activ, TPT1 inhibitor)
CC(C)C(=O)NC(=S)/C=C1/N(C)c2ccccc2C1(C)C	TPT1 inhibitor 28 | TPT1 inh confirm inactive | RNase T1 inh 24
COc1cccc(-n2c(SCC(N)=O)nc3ccccc3c2=O)c1	TPT1 inhibitor 40.4 | TPT1 inh confirm 60.2 | RNase T1 inh 74.6
O=C1C2C3C=CC(C3)C2C(=O)N1CC1CCCO1 (stereo not drawn)	none
CN1/C(=C/C(=S)NC(=O)C2CCC2)C(C)(C)c2ccccc21	TPT1 inhibitor 51 | TPT1 inh confirm inactive | RNase T1 inh inactive
CCOc1ccc(S(=O)(=O)N2CCCC(C(=O)NCc3cccnc3)C2)cc1 (stereo not drawn)	none
COc1cc(/C=C2\CC/C(=C\c3ccc(OCCO)c(OC)c3)C2=O)ccc1OCCO	TPT1 inhibitor 107.0 | TPT1 inh confirm 114.1 | RNase T1 inh 113.5
Cc1c(N=N/C(C(=O)Nc2ccccc2)=C(/O)c2ccccc2)c(=O)n(-c2ccccc2)n1C	TPT1 inhibitor 54.8 | TPT1 inh confirm 53.7 | RNase T1 inh 66.7
Cc1cc(C)c(S(=O)(=O)N2CCCC(C(=O)NCc3ccncc3)C2)c(C)c1 (stereo not drawn)	none
Cc1ccc(S(=O)(=O)N2CCN(C(=O)C3CCN(c4ncnc5sc(C)c(C)c45)CC3)CC2)c(C)c1	none (no result: IDE inh, procasp7 counter, procasp3 activ, TPT1 inhibitor)
Cc1nc(-n2[nH]c3c(c2=O)CCCC3)[nH]c(=O)c1Cc1ccccc1	TPT1 inhibitor 122 | TPT1 inh confirm 65 | RNase T1 inh 77
CNC(=O)c1c(NC(=O)c2ccc(S(=O)(=O)N3CCCCC3)cc2)sc2c1CCN(C(C)C)C2	TPT1 inhibitor 28.7 | TPT1 inh confirm 30.4 | RNase T1 inh 39.3
Cc1cc(N2C(=O)C(O)=C(C(=O)c3cc4ccccc4o3)C2c2cccc(Br)c2)no1 (stereo not drawn)	TPT1 inhibitor 30.6 | TPT1 inh confirm inactive | RNase T1 inh 25.3
CC1(C)Cc2c(cnn2-c2ccc(F)cc2)C(NC(=O)c2ccc(=O)oc2)C1 (stereo not drawn)	none
O=C(N/N=C/c1ccc(F)cc1)c1ccccc1	none
O=C1CC(C(=O)N2CCc3ccccc32)CN1c1ccc(F)cc1 (stereo not drawn)	none
COc1cc(C(=S)N2CCCC2)ccc1OCc1ccccc1	none
COC(=O)c1cccc(N2CCCC2=O)c1	none
CCOC(=O)c1cc2nc(Nc3ccc(OC)cc3)sc2s1	TPT1 inhibitor 39.3 | TPT1 inh confirm 27.2 | RNase T1 inh 39.5
COCc1cc(C)n(CC(=O)Nc2ccc3c(c2)OCO3)c(=O)c1C#N	none
Cc1ccc(S(=O)(=O)NC(C)C(=O)OCC(=O)N(C)c2ccccc2)cc1 (stereo not drawn)	none (no result: TPT1 inhibitor)
COC(=O)c1ccc(C2C(C(=O)c3cc4ccccc4o3)=C(O)C(=O)N2c2cc(C)on2)cc1 (stereo not drawn)	TPT1 inhibitor 43.9 | TPT1 inh confirm inactive | RNase T1 inh 25.5
CCCCN(CCCNC(=O)CN1C(=O)COc2ccc(S(=O)(=O)N3CCC(C)CC3)cc21)Cc1ccccc1	none
Cc1cc(C=C2C(=O)c3ccccc3C2=O)c(C)n1-c1cccc(C(=O)O)c1	TPT1 inhibitor 31 | TPT1 inh confirm 41 | RNase T1 inh 51

Assay outcomes as filed in PubChem BioAssay.
